A selection: hits, their analogues and other compounds. The true share with any hit is near 3.7%.
KCNK3 inh – human KCNK3 channel inhibition, primary screen; B-score at 10 µM; AID 602410; CHO-KCNK3 thallium flux, FluxOR fluorescence; hits give low values; O14649; 340,000 compounds, 0.84% hits;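 active means B-score under library mean minus 4 SD, starting fluorescence ratio at most library mean plus 5 SD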;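 further: more negative B-score means stronger inhibition of thallium flux through KCNK3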
KCNK9 inh – inhibitors of human KCNK9 two-pore domain potassium channel | Q9NPC2 | B-score at 10 µM | 310,000 compounds, 1.2% hits | HEK293 KCNK9, FluxOR thallium flux fluorescence; hits give low values | AID 488922;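 active means ratio B-score over 3 SD below the library mean, with starting fluorescence within 5 SD of its mean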;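 further: negative B-score means less thallium flux so channel inhibition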
Target sequence (Q9NPC2 whole entry, looked up, the tested form may be a part): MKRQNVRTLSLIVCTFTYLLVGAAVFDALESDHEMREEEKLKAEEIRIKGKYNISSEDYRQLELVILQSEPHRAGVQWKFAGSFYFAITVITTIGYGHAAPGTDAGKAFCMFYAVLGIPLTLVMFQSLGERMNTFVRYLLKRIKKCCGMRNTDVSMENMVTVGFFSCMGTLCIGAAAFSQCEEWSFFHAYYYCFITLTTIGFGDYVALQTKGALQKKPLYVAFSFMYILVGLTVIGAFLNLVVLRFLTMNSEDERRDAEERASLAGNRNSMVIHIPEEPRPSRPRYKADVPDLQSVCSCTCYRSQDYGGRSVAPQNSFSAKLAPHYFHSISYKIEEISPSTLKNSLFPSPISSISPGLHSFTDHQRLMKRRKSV
hERG rescue – hERG (human) protection from proarrhythmic block. Q12809. CHO-hERG, FluxOR thallium flux, dofetilide IC70 present. activation (rescue from dofetilide block), less the hit threshold, % at 10 µM. 310,000 compounds, 0.51% hits. AID 1511;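 active means activation above the mean of controls blocked by dofetilide plus 5 SD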;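 further: thallium influx through hERG after potassium depolarization seen as dye fluorescence rise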
Kir21 block – blocks the mouse Kir2.1 inward-rectifier potassium channel; P35561; HEK293-Kir2.1, FluxOR thallium flux fluorescence; hits give low values; B-score at 10 µM; 310,000 compounds, 0.85% hits;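 active means fluorescence ratio B-score at or below minus 3 SD of library scores, with starting-brightness B-score within 2 SD, cut at about -4.2 in these data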;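 further: channel flux triggered by added potassium and thallium sulfate stimulus; B-score of peak minus minimum fluorescence over baseline after thallium stimulus; more negative B-score means stronger Kir2.1 block with less thallium influx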
KCNQ1 pot – potentiators or activators of human KCNQ1 potassium channel | CHO-K1 KCNQ1, thallium flux FluxOR fluorescence; hits give high values | B-score at 10 µM | 310,000 compounds, 0.35% hits;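 active means fluorescence ratio B-score, a plate-corrected score, at least three library SD, with initial intensity B-score within 5 SD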
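Material: CHO-K1 cells stably expressing KCNQ1. Medium: assay buffer for compound exposure, DMSO matched across wells. Reagent: K+/Tl+ depolarizing stimulus. Compound dosing: single-concentration screen. Times: 37 °C overnight plating, 90-min dark dye load, 20-min compound pretreatment. Technique: FluxOR Tl+ flux fluorescence.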
KCNQ1 block – human KCNQ1 channel inhibition. B-score at 10 µM. 310,000 compounds, 1.3% hits. AID 2642. CHO-K1 KCNQ1, FluxOR thallium flux fluorescence; hits give high values;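 active means compounds whose thallium flux B-score, printed positive for inhibition, exceeds three library SD while starting fluorescence stays within three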;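 further: channel opened by potassium depolarization with thallium stimulus after 20 min compound exposure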
KCNQ1 inh valid – confirmation of human KCNQ1 potassium channel inhibitors; shares compounds with KCNQ1 block; KCNQ1 cell line, FluxOR thallium flux fluorescence; inhibition, % at 10 µM; 1,600 compounds, 93% hits;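 active means primary screen active, with duplicate mean exceeding buffer control mean plus 3 SD of buffer wells, cut at about 28% in these data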;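 further: 0% = buffer control ratio and 100% = XE991 inhibitor control ratio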
CHO KCNQ1 ctr – activity in parental CHO cells lacking KCNQ1. shares compounds with KCNQ1 block. parental CHO-K1, FluxOR thallium flux fluorescence ratio; hits give low values; zero means no signal rise above baseline. fluorescence ratio (Tl flux) at 10 µM. 1,600 compounds, 21% hits. AID 588366;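 active means mean of duplicate thallium-flux fluorescence ratios in parental host cells more than 5 SD below the buffer control mean, cut at about 0.38 in these data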;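 further: ratio is peak minus minimum fluorescence divided by baseline fluorescence; actives read low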
KCNQ1 APC inh – human KCNQ1 inhibition validated by electrophysiology; shares compounds with KCNQ1 block; KCNQ1-CHO cells, automated patch clamp current; calls only at 10 µM; 490 compounds, 20% hits; AID 624120;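 active means KCNQ1 current drop exceeding 3 SD of negative control wells, seen in both duplicate runs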;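 further: steady state current during a 2 s step from -80 to +40 mV; negative values mean current inhibition and positive values mean potentiation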
KCNQ2 spec – rat KCNQ2 inhibition in KCNQ1 inhibitor specificity screen. inhibition, % at 10 µM. AID 651746. KCNQ2 cells, FluxOR thallium flux fluorescence. 1,600 compounds, 71% hits. shares compounds with KCNQ1 block;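 active means mean percent inhibition of the KCNQ2 thallium signal more than 5 SD above the buffer-only control wells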;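 further: KCNQ2 expressed in CHO cells; 0% = buffer control wells and 100% = XE-991 inhibitor control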
KCNQ1 KCNE1 spec – human KCNQ1/KCNE1 inhibition in KCNQ1 specificity screen; KCNQ1/KCNE1 cells, FluxOR thallium flux fluorescence; shares compounds with KCNQ1 block; 1,600 compounds, 77% hits; inhibition, % at 10 µM;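 active means mean percent inhibition of duplicate wells above the buffer-only control mean plus 3 SD of those controls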;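 further: 0% = buffer only wells and 100% = XE-991 inhibitor control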
Numbers without * were called inactive.

`O=C(NN(Cc1ccccc1)Cc1ccccc1)c1ccccc1` gave KCNK3 inh inactive.
Screening O=C(Cc1nc2ccccc2[nH]1)c1ccc(Br)cc1 returned KCNK3 inh inactive, KCNK9 inh inactive, hERG rescue -13, Kir21 block 2.7, KCNQ1 pot inactive, KCNQ1 block 6*, KCNQ1 inh valid 52*, CHO KCNQ1 ctr 0.46, KCNQ2 spec 72%* and KCNQ1 KCNE1 spec 51%*.
For O=c1sc2ccccc2n1CCOc1ccccc1 the results were KCNK3 inh inactive, KCNK9 inh inactive, hERG rescue -3, Kir21 block -1.6, KCNQ1 pot inactive and KCNQ1 block inactive.
For Oc1cccc(NC(=S)Nc2ccc(SC(F)F)cc2)c1 the results were KCNK3 inh inactive, KCNK9 inh inactive, hERG rescue -13, Kir21 block -0.11, KCNQ1 pot inactive, KCNQ1 block 10*, KCNQ1 inh valid 68*, CHO KCNQ1 ctr 0.53, KCNQ2 spec inactive and KCNQ1 KCNE1 spec 90%*.
`O=C(c1ccc2c(c1)OCO2)N(Cc1ccco1)C1(C(=O)NC2CCCCC2)CCCCC1` gave KCNK3 inh inactive, KCNK9 inh inactive, hERG rescue -10, Kir21 block 0.34, KCNQ1 pot inactive, KCNQ1 block 6*, KCNQ1 inh valid 80*, CHO KCNQ1 ctr 0.36*, KCNQ2 spec 89%* and KCNQ1 KCNE1 spec 78%*.
Screening CCOc1ccccc1N1CCN(S(=O)(=O)c2ccc3c4c(cccc24)C(=O)N3)CC1 returned KCNK3 inh inactive, KCNK9 inh inactive, hERG rescue -7, Kir21 block 0.21, KCNQ1 pot inactive, KCNQ1 block 7*, KCNQ1 inh valid 69*, CHO KCNQ1 ctr 0.49, KCNQ2 spec inactive and KCNQ1 KCNE1 spec 79%*.
Screening COc1cc2ncc(S(=O)(=O)c3ccccc3)c(N3CCCC(C)C3)c2cc1OC (stereo unspecified) returned KCNK3 inh inactive, KCNK9 inh inactive, hERG rescue -22, Kir21 block -2.4, KCNQ1 pot inactive, KCNQ1 block 11*, KCNQ1 inh valid 152*, CHO KCNQ1 ctr 0.28*, KCNQ2 spec 164%* and KCNQ1 KCNE1 spec active.
Screening CCCCSc1nc(C)c(CC(=O)O)c(=O)[nH]1 returned KCNK3 inh inactive, KCNK9 inh inactive, hERG rescue -5, Kir21 block 1.1, KCNQ1 pot inactive, KCNQ1 block 10*, KCNQ1 inh valid 62*, CHO KCNQ1 ctr 0.52, KCNQ2 spec inactive and KCNQ1 KCNE1 spec 47%*.
`CCCCCCCCCn1ccc(=N)cc1` gave KCNK3 inh inactive, KCNK9 inh inactive, hERG rescue -18, Kir21 block -0.27, KCNQ1 pot inactive, KCNQ1 block 7*, KCNQ1 inh valid 70*, CHO KCNQ1 ctr 0.49, KCNQ2 spec 71%* and KCNQ1 KCNE1 spec inactive.
For O=C(Nc1ccc(N2CCN(C(=O)c3ccco3)CC2)c(Cl)c1)c1cc2ccccc2o1 the results were KCNK3 inh inactive, KCNK9 inh inactive, hERG rescue -18, Kir21 block 0.62, KCNQ1 pot inactive, KCNQ1 block 6*, KCNQ1 inh valid 78*, CHO KCNQ1 ctr 0.41, KCNQ2 spec 108%* and KCNQ1 KCNE1 spec 142%*.
For O=S(=O)(NCCSCc1ccc(Cl)cc1Cl)c1ccc2c(c1)OCCO2 the results were KCNK3 inh -9.1*, KCNK9 inh inactive, hERG rescue -1, Kir21 block 1.7, KCNQ1 pot inactive, KCNQ1 block 7*, KCNQ1 inh valid 129*, CHO KCNQ1 ctr 0.43, KCNQ1 APC inh inactive, KCNQ2 spec 96%* and KCNQ1 KCNE1 spec 144%*.
Screening CC[C@@]1(C(=O)OC)N[C@H](CN(C)C(=O)Nc2ccc(OC)cc2)[C@@H]2C(=O)N(C)C(=O)[C@@H]21 returned KCNK3 inh inactive.
`O=C(c1ccc(C(F)(F)F)cc1)c1c[nH]c(C(=O)NCCCn2ccnc2)c1` gave KCNK3 inh inactive, KCNK9 inh inactive, hERG rescue -21, Kir21 block -2.8, KCNQ1 pot inactive, KCNQ1 block 7*, KCNQ1 inh valid 59*, CHO KCNQ1 ctr 0.44, KCNQ2 spec inactive and KCNQ1 KCNE1 spec 89%*.
`CC(NC(=O)CN(C)Cc1cccc(Cl)c1)c1ccccc1` (stereo unspecified) gave KCNK3 inh inactive, KCNK9 inh inactive, hERG rescue -11, Kir21 block -1.9, KCNQ1 pot inactive and KCNQ1 block inactive.
CC(Sc1nc(C(F)(F)F)nc2ccccc12)C(=O)NC1CCCC1 (stereo unspecified) was read as KCNK3 inh inactive.
For COc1ccc(-c2csc(NC(=S)NC(=O)c3cc4ccccc4o3)n2)cc1Br the results were KCNK3 inh inactive, KCNK9 inh inactive, hERG rescue 0, Kir21 block 1.2, KCNQ1 pot inactive and KCNQ1 block inactive.
Screening Cc1ccc(NC(=O)CSCc2ccc(F)cc2)cc1 returned KCNK3 inh inactive, KCNK9 inh inactive, hERG rescue -9, Kir21 block -0.55, KCNQ1 pot inactive and KCNQ1 block inactive.
CC(=O)NC12CC3CC(C1)CC(C(=O)Nc1ccc(C)c(S(=O)(=O)N4CCCCCC4)c1)(C3)C2 was read as KCNK3 inh inactive.
Screening CCN(Cc1ccncc1)C(=O)c1cc(COc2ccc(F)cc2Cl)on1 returned KCNK3 inh inactive, KCNK9 inh inactive, hERG rescue -4, Kir21 block -1.4, KCNQ1 pot inactive and KCNQ1 block inactive.

Bioassay records from PubChem.
